# Kir21 inh = inhibitors of mouse Kir2.1 inward-rectifier potassium channel | P35561 | HEK293-Kir2.1, FluxOR thallium flux fluorescence; hits give low values | B-score at 10 µM | 310,000 tested, 0.85% active;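 active = fluorescence ratio B-score at or below minus 3 SD of library scores, with starting-brightness B-score within 2 SD, cut at about -4.2 in these data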;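 also: channel flux triggered by added potassium and thallium sulfate stimulus; B-score of peak minus minimum fluorescence over baseline after thallium stimulus; more negative B-score means stronger Kir2.1 block with less thallium influx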
# TRPC6 inh = mouse TRPC6 channel inhibition; Q61143; HEK293-TRPC6, membrane potential dye, ACh-evoked depolarization; hits give low values; B-score at 10 µM; 310,000 tested, 1.1% active; AID 2553;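 active = B-score under library mean minus 3 SD, initial fluorescence not abnormally high, positive integrated signal ratio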;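 also: B-score derived from integrated fluorescence ratio over the kinetic read; more negative B-score means stronger inhibition of depolarization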
# TRPC4 block = inhibitors of mouse TRPC4 channel | Q9QUQ5 | AID 2247 | B-score at 10 µM | 300,000 tested, 0.39% active | HEK293 TRPC4beta/mu-opioid, DAMGO-evoked Fluo4 calcium flux; hits give low values;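 active = B-score over 3 SD under the library average, no early fluorescence shift, positive overall ratio signal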
#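 Assay system: TRPC4beta/mu-opioid receptor HEK293 cell line; compound dosing: single concentration per test compound; detection: Fluo4 Ca2+ flux fluorescence; evaluation: per-well B score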
# TRPC4 act = activators of mouse TRPC4 channel; Q9QUQ5; HEK293 TRPC4beta/mu-opioid, Fluo4 calcium fluorescence; hits give high values; B-score at 10 µM; 310,000 tested, 0.49% active;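 active = B-score above 5 SD of library B-scores, and initial fluorescence ratio not above library mean plus 5 SD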;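 also: positive B-score marks a calcium rise read as TRPC4 activation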
#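 System: HEK293 cells stably co-expressing mouse TRPC4beta and mu-opioid receptor; Schedule: Fluo4 dye loading 45 min at room temperature, 110 s recording; Detection: Fluo4 fluorescence, kinetic; Evaluation: B-scored integrated calcium fluorescence ratio; Controls: buffer (low) and maximal DAMGO (high).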
# TRPC4 potent = allosterically enhances the mouse TRPC4 cation channel | B-score at 10 µM | AID 2227 | 310,000 tested, 0.42% active | HEK293 TRPC4beta/mu-opioid, DAMGO EC20, Fluo-4 Ca2+ flux; hits give high values | Q9QUQ5;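 active = B-score of calcium response area above 5 SD of library B-scores, with initial fluorescence ratio within 5 SD of library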;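 also: B-score of integrated fluorescence ratio over time as area under calcium response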
# TRPC6 act = activators of mouse TRPC6 channel; Q61143; HEK293-TRPC6 membrane potential dye fluorescence; hits give high values; B-score at 10 µM; 310,000 tested, 0.13% active;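 active = B-score of the integrated fluorescence ratio above library mean plus 3 SD, and starting fluorescence ratio within library mean plus 5 SD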;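 also: higher score means more depolarization so channel activation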
# TRPC4 sel inh 2 = second selectivity test of TRPC6 inhibitors: effect on mouse TRPC4; shares compounds with TRPC6 inh; HEK293 TRPC4/MOR, membrane potential dye fluorescence; channel activated by saturating DAMGO dose; inhibition, % at 10 µM; 920 tested, 42% active; AID 2776;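 active = compounds whose fluorescence signal differed from control wells by over 3 SD, either direction, in both duplicate plates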
# TRPC4 spec = tests whether TRPC6 inhibitors also affect mouse TRPC4 | shares compounds with TRPC6 inh | HEK293 TRPC4/mu-opioid, membrane potential fluorescence | activity change, negative = inhibition, % at 10 µM | 920 tested, 61% active | AID 2777;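 active = rise or fall in signal beyond 3 SD of buffer-only wells in both replicate plates, either sign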;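 also: integrated kinetic ratio of fluorescence range over baseline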
# HEK293 MPD ctr 2-1 = parental HEK293 nonspecific activity of TRPC6 inhibitors, second screen; shares compounds with TRPC6 inh; parental HEK293 membrane potential dye fluorescence; maximal acetylcholine challenge after compound addition; signal change vs control, % at 10 µM; 920 tested, 31% active; AID 2779;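 active = membrane potential signal moving either way by over 3 SD of the maximum-effect control, in both duplicate plates, meaning non-specific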
# HEK293 MPD ctr-1 = checks TRPC6 inhibitor effects in parental HEK293 cells. 920 tested, 60% active. membrane potential signal change, % at 10 µM. shares compounds with TRPC6 inh. parental HEK293 membrane potential dye fluorescence;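 active = membrane potential signal shifting up or down by more than 3 SD of buffer-only wells, on both duplicate plates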
# HEK293 MPD ctr-2 = counter-screen for TRPC6 modulators: effect in parental HEK293 cells. shares compounds with TRPC6 inh. membrane potential dye fluorescence. membrane potential signal change, % at 10 µM. 2,400 tested, 51% active;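 active = membrane potential signal moves up or down beyond 5 SD from buffer-only wells, on both duplicate plates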
# HEK293 MPD ctr 2-2 = second check of TRPC6 modulator effects in parental HEK293 cells. shares compounds with TRPC6 inh. AID 488926. 2,400 tested, 14% active. inhibition, % at 10 µM. membrane potential dye fluorescence; after compound, maximal acetylcholine stimulation;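 active = membrane potential signal drops by more than 5 SD from the mean control signal, in both duplicate plates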;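 also: plate controls were acetylcholine ECmax control wells for no effect and buffer only wells for full effect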
# TRPC4/MOR mod = mouse TRPC4 off-target activity of TRPC6 modulators; shares compounds with TRPC6 inh; HEK293 TRPC4/mu-opioid, membrane potential fluorescence; percent change from control (negative = decrease, positive = increase), % at 10 µM; 2,400 tested, 69% active; AID 488927;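 active = membrane potential signal moved up or down beyond 5 SD of buffer control wells, in both duplicate plates, actives on both sides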;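 also: plate controls were assay buffer wells for no effect and DAMGO maximal-effect wells for full effect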
# TRPC4/MOR inh 2 = second check of whether TRPC6 modulators also affect mouse TRPC4; 2,400 tested, 55% active; inhibition, % at 10 µM; shares compounds with TRPC6 inh; AID 488928; HEK293 TRPC4/mu-opioid, membrane potential dye fluorescence; stimulated with maximal-effect DAMGO;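 active = drop in membrane potential signal beyond 5 SD of the control wells in both duplicate plates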;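 also: TRPC4 counter screen for TRPC6 hits run under conditions tuned for TRPC6 not TRPC4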
# TRPC6 block conf = mouse TRPC6 inhibitor confirmation | HEK293-TRPC6, membrane potential dye, ACh-evoked depolarization | AID 488960 | inhibition, % at 10 µM | shares compounds with TRPC6 inh | 3,300 tested, 43% active;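 active = fluorescence ratio falls more than 5 SD below the full-stimulation control mean, in both duplicate runs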;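 also: integrated fluorescence ratio of peak minus minimum over baseline after agonist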
# TRPC6 act conf = confirmation of mouse TRPC6 activators; 2,800 tested, 11% active; HEK293-TRPC6 membrane potential dye fluorescence, FDSS; shares compounds with TRPC6 inh; activation, % at 10 µM;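 active = ratio signal rise beyond 5 SD above unstimulated control wells' mean, seen in both duplicate runs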;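 also: plate controls were buffer EC0 wells for no effect and acetylcholine ECmax response for full effect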
# Numbers without * were called inactive; i = inactive; . = no result shown. In the library only some 2.9% were active in any assay of this set; here they are far more common.
SMILES,Kir21 inh,TRPC6 inh,TRPC4 block,TRPC4 act,TRPC4 potent,TRPC6 act,HEK293 MPD ctr-2,HEK293 MPD ctr 2-2,TRPC4/MOR mod,TRPC4/MOR inh 2,TRPC6 block conf,TRPC6 act conf,others
COc1ccc(N(C(=O)CNC(=O)c2cccs2)C(C(=O)NC2CCCC2)c2cccnc2)cc1 (stereo unspecified),-0.03,i,i,i,i,i,.,.,.,.,.,.,
Cc1nnc(C)c2c(C)n(-c3ccccc3N)c(C)c12,0.58,i,i,i,i,i,.,.,.,.,.,.,
COc1ccc(OC)c(/C=C2\SC(=S)N(C(C(=O)O)c3ccccc3)C2=O)c1 (stereo unspecified),-2.6,i,i,i,i,18*,412%*,i,83%*,i,i,175%*,
Oc1ccccc1-c1nc(NCCN2CCOCC2)c2ccccc2n1,-0.26,-8.3*,i,i,i,i,.,.,.,.,68%*,i,TRPC4 sel inh 2=58%*;TRPC4 spec=-19%*;HEK293 MPD ctr 2-1=i;HEK293 MPD ctr-1=-328%*
COc1cccc(CNCCO)c1OCc1ccccc1,-2.3,i,i,i,i,i,.,.,.,.,.,.,
O=c1cc(CNc2ccc(Br)cc2)nc2sccn12,0.93,-7*,i,i,i,i,i,i,i,i,i,i,
CC(C)(C)N(Cc1ccccc1)C(=O)COC(=O)c1ccccc1SCC(=O)N1CCCC1,0.86,i,i,i,i,i,.,.,.,.,.,.,
CN(CCOc1cccc2ccccc12)Cc1ccccc1,-0.04,i,i,i,i,i,.,.,.,.,.,.,
Cc1ccc(NS(=O)(=O)c2c(C)[nH]c(C)c2C(=O)N2CCCCC2)c(Cl)c1,-0.72,i,i,i,i,i,.,.,.,.,.,.,
COC(=O)c1ccc(NC(=O)N2CCCC(C(=O)c3ccccc3OC)C2)cc1 (stereo unspecified),1.5,-9.2*,i,i,i,i,.,.,.,.,i,.,TRPC4 sel inh 2=i;TRPC4 spec=i;HEK293 MPD ctr 2-1=226%*;HEK293 MPD ctr-1=i
CCN1CCCC1CNC(=O)C1CCN(Cc2nc(-c3cccc(Br)c3)oc2C)CC1 (stereo unspecified),-2.2,-8.9*,i,i,i,i,.,.,.,.,i,i,TRPC4 sel inh 2=60%*;TRPC4 spec=-18%*;HEK293 MPD ctr 2-1=i;HEK293 MPD ctr-1=-240%*
O=[N+]([O-])c1cccc(OCCCN2CCC(Cc3ccccc3)CC2)c1,-1.6,-7.1*,i,i,i,i,.,.,.,.,88%*,i,TRPC4 sel inh 2=16%*;TRPC4 spec=-12%*;HEK293 MPD ctr 2-1=i;HEK293 MPD ctr-1=-224%*

# From PubChem
